Series [1] concerns Rattus norvegicus. Briefly: In vivo activity in anesthetized rat was measured as heart rate which provides information on in vivo bradycardic activity. Type of series: functional. A digest of the protocol: (§1)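 Male Wistar rats (280–360 g) under urethane (1.25 g/kg ip), intubated and breathing spontaneously. Femoral arterial pressure was recorded with needle-electrode ECG, analysed every 30 s. Compound was given by continuous femoral-vein infusion at 0.1 mL/min, with concentration raised tenfold every 10 min (3 doses). ED75/ED125 is the dose giving a 25% decrease/increase from the predrug value, reported as the geometric mean of individual EDs.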

A short description of series [2]: Selectivity quotient (DAP125/HR75); # means very high (estimated). Type of series: functional. The gist of the method: (§2)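 Male Wistar rats (280–360 g), urethane-anesthetized (1.25 g/kg ip), breathing spontaneously. Femoral artery pressure gave diastolic pressure; subcutaneous needle ECG gave heart rate and RαT interval (R onset to T apex), analyzed every 30 s. Femoral vein infusion at 0.1 mL/min, concentration raised tenfold every 10 min (3 doses). ED75/ED125 (25% change from predrug) were geometric means; quotients DAP125/HR75 and RαT125/HR75.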

Series [3] is filed under the species Cavia porcellus. Briefly: Score value indicates selectivity versus the decrease in force of contraction. It counts as functional.
The species entered for series [4] is Rattus norvegicus. In words: Score value indicates selectivity against the undesired effect on diastolic blood pressure. Type of series: functional, Artery.
For series [5], the species on record is Cavia porcellus. Briefly: In vitro activity in guinea pig atria as the functional refractory period (FRP), which is the shortest interval between a double stimulus causing a double contraction. The gist of the method:
(§3)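 Isolated guinea pig atria in oxygenated buffer at 35 °C. Right atria beat spontaneously; left atria were paced at 2 Hz with 1 ms rectangular pulses and isometric contractions were recorded. Cumulative concentration–response curves were run with up to five concentrations. EC75/EC125 is the concentration giving a 25% decrease/increase from the predrug value, reported as the geometric mean of individual ECs.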

A short description of series [6]: Partition coefficient (logP). It counts as physicochemical. The note with it: octanol/water; read-out: logP. A digest of the protocol: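 Lipophilicity was measured by reversed-phase HPLC. Mobile phase was methanol/0.005 M phosphate buffer pH 4 (60/40) with 0.1% SDS and 0.1 M NaClO4, at 23.0 ± 0.5 °C, with UV detection at 205 nm.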
The species named for series [7] is Cavia porcellus. In words: In vitro activity in guinea pig atria was measured as the peak force of contraction (F) of a stimulated left atrium. Type of series: functional. The note with it: Cardiac atrium. The gist of the method:
as §3

The species entered for series [8] is Cavia porcellus. Briefly: Score point for the selectivity versus additional effect FRP. Type of series: functional.
Series [9] is filed under the species Rattus norvegicus. In words: Selectivity quotient (R&T125/HR75).
The species entered for series [10] is Rattus norvegicus. In words: Score point for the selectivity versus additional effect R&T interval. It counts as functional.
The subject of series [11] is Rattus norvegicus. Briefly: In vivo activity in anesthetized rat was measured as the R alpha T-interval of the rat ECG which reflects the time from ventricular excitation to recovery. It counts as functional, Cardiac ventricle. A digest of the protocol: as §1
The species named for series [12] is Cavia porcellus. Briefly: Score value indicates decrease of the sinus rate. Type of series: functional.
The species named for series [13] is Cavia porcellus. Briefly: Selectivity quotient (F75/SR75). It counts as functional. A digest of the protocol: (§4)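 Atrial selectivity quotients were calculated from the guinea pig atrial EC values as F75/SR75 and FRP125/SR75.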
Series [14] is filed under the species Cavia porcellus. Briefly: In vitro activity in guinea pig atria was measured as rate of spontaneously beating right atrium (SR) which reflects the activity of the sinus node. Type of series: functional. The conditions noted are these: Cardiac atrium. A digest of the protocol:
as §3

For series [15], the species on record is Rattus norvegicus. In words: Score value indicates desire effect on heart rate. It counts as functional.
The species entered for series [16] is Cavia porcellus. In words: Sum of the scores of decrease of the sinus rate and selectivity versus the decrease in force of contraction. It counts as functional.
The species named for series [17] is Cavia porcellus. Briefly: Selectivity quotient (FRP125/SR75). Type of series: functional. The gist of the method: as §4
For series [18], the species on record is Rattus norvegicus. Briefly: Total score (SS).
Series [19] has as its system Rattus norvegicus. Briefly: In vivo activity in anesthetized rat was measured as the diastolic arterial pressure which provides information on the peripheral resistance of the cardiovascular system and selectivity regarding bradycardia. Type of series: functional, Artery. A digest of the protocol:
as §1

The species entered for series [20] is Rattus norvegicus. In words: Selectivity quotient (DAP125/HR75).
A short description of series [21]: Selectivity quotient (F75/SR75); # means very high (estimated). It counts as functional. A digest of the protocol: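 Isolated atria in oxygenated buffer at 35 °C. Spontaneously beating right atria gave sinus rate; left atria paced at 2 Hz with 1 ms rectangular pulses gave isometric force of contraction. Cumulative concentration-response curves used up to five concentrations. EC75 (25% decrease from predrug value) was taken as the geometric mean of individual values. Quotient is F75/SR75.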

The nature of series [22]: Selectivity quotient (R&T125/HR75); # # means very low (estimated). Type of series: functional. A digest of the protocol: as §2
The nature of series [23]: Selectivity quotient (FRP125/SR75); # # means very low (estimated). It counts as functional.

In the series on Rattus norvegicus [1], `C1CCC2(C1)C1CN(CC3CC3)CC2CN(CC2CC2)C1` [TEDISAMIL] yielded an ED75 of 5.3 µM/kg. The Selectivity quotient entry is given as “#” in series [2], 0.47 in the series filed under Rattus norvegicus [9], 37.6 in the series listed under Cavia porcellus [13] and 0.56 in the series listed under Cavia porcellus [17]. Also, the Score in the series listed under Cavia porcellus [3] turned out to be 0; in the series listed under Rattus norvegicus [4], 0; in the series filed under Cavia porcellus [8], 3; in the series filed under Rattus norvegicus [10] it was 4; in the series filed under Cavia porcellus [12], 5; in the series listed under Rattus norvegicus [15], 5. In addition, in the series listed under Cavia porcellus [16], the Score was 5. The EC125 in the series filed under Cavia porcellus [5] was 0.76 µM. Also, the lipophilicity (logP) (usually a log measure of how a compound divides between an organic and an aqueous phase) in [6] stood at 4.19. Besides, the results for the EC75 in the series filed under Cavia porcellus [7] and in the series filed under Cavia porcellus [14] were 49 µM and 1.3 µM, respectively. The same compound registered an ED125 in the series with Rattus norvegicus [11] of 2.5 µM/kg. In addition, the “total score (SS)” value in the series listed under Rattus norvegicus [18] was found to be 5.
The compound `CCCCN1CC2CN(CC(C)C)CC(C1)C2(C)C` displayed an ED75 in the series with Rattus norvegicus [1] of 5.7 µM/kg. For the same compound, the Score in the series listed under Cavia porcellus [3] is 0; in the series listed under Rattus norvegicus [4], -1; in the series filed under Cavia porcellus [8], 4; in the series filed under Rattus norvegicus [10], 5; in the series listed under Cavia porcellus [12] it was 4; in the series listed under Rattus norvegicus [15], 5. Also, in the series filed under Cavia porcellus [16], the Score is 4. Besides, the EC125 in the series filed under Cavia porcellus [5] stood at 0.82 µM. Also, the logP in [6] worked out at 3.7. In addition, the results for the ED125 in the series on Rattus norvegicus [19] and in the series with Rattus norvegicus [11] were above 41 µM/kg and 0.73 µM/kg, respectively. The Selectivity quotient in the series listed under Rattus norvegicus [20] was above 7; in the series filed under Rattus norvegicus [9], 0.13; in series [21], “#”; in the series listed under Cavia porcellus [17], 0.27. It took 3.07 µM to reach the 75% level in the series filed under Cavia porcellus [14] (EC75). Besides, the “total score (SS)” value in the series filed under Rattus norvegicus [18] came to 4.
For the compound `CCCCCCN1CC2CN(CCCCCC)CC(C1)C2(CC)CCCC` (configuration not stated), the Score in the series listed under Cavia porcellus [3] is -4; in the series listed under Rattus norvegicus [4], -3; in the series filed under Cavia porcellus [8], 2; in the series listed under Rattus norvegicus [10] it was 6; in the series filed under Cavia porcellus [12] it was 6; in the series listed under Rattus norvegicus [15] it was 0. In the series filed under Cavia porcellus [16], this compound registered a Score of 2. In addition, the Selectivity quotient entry in [22] is recorded as “very low”; in the series listed under Rattus norvegicus [20] it was 1; in the series listed under Cavia porcellus [13], 2.32; in the series filed under Cavia porcellus [17] it was 2.12. The compound further displayed an EC125 in the series filed under Cavia porcellus [5] of 1.27 µM. The lipophilicity (logP) in series [6] came out at 8.26. Moreover, the EC75 (commonly the point of the concentration-response curve where the effect stands at 75%) in the series listed under Cavia porcellus [7] amounted to 1.39 µM; in the series filed under Cavia porcellus [14] it was 0.6 µM. The same compound registered an ED125 in the series on Rattus norvegicus [11] of 4 µM/kg. For the same compound, the “total score (SS)” value in the series listed under Rattus norvegicus [18] is recorded as -3.
On to `CCCCCCN1CC2CC(CN(C)C2)C1`, for which the Selectivity quotient entry in series [23] is “very low”; in the series listed under Rattus norvegicus [20], 1; in the series listed under Rattus norvegicus [9], 0.18; in the series listed under Cavia porcellus [13] it was 1. The compound also showed an ED75 in the series with Rattus norvegicus [1] of 46 µM/kg. In addition, the Score in the series filed under Cavia porcellus [3] is -5; in the series filed under Rattus norvegicus [4], -3; in the series listed under Cavia porcellus [8], 6; in the series filed under Rattus norvegicus [10], 5; in the series listed under Cavia porcellus [12] it was 0; in the series listed under Rattus norvegicus [15], 1. In the series listed under Cavia porcellus [16], the Score is -5. The EC125 in the series listed under Cavia porcellus [5] came to 1.4 µM. Further, in series [6], the logP turned out to be 3.18. The EC75 in the series filed under Cavia porcellus [7] came to 83.8 µM. The same compound yielded an ED125 with Rattus norvegicus [11] of 8.4 µM/kg. For the same compound, the “total score (SS)” value in the series filed under Rattus norvegicus [18] was -2.
As for `CCC1(C)C2CN(CC3CCCCC3)CC1CN(CC1CCCCC1)C2` (configuration not stated), the Selectivity quotient entry in [2] is reported as “#”; in the series listed under Rattus norvegicus [9] it was 0.5; in the series filed under Cavia porcellus [13], 0.76; in the series filed under Cavia porcellus [17] it was 0.11. Further, the Score in the series listed under Cavia porcellus [3] is -6; in the series filed under Rattus norvegicus [4], 0; in the series filed under Cavia porcellus [8], 5; in the series listed under Rattus norvegicus [10], 3; in the series filed under Cavia porcellus [12], 3; in the series filed under Rattus norvegicus [15] it was 4. Besides, the Score in the series filed under Cavia porcellus [16] was -3. The compound further yielded an EC125 in the series filed under Cavia porcellus [5] of 0.68 µM. Also, the log partition coefficient (logP) in series [6] was 6.65. For the same compound, the EC75 in the series listed under Cavia porcellus [7] came out at 4.69 µM; in the series filed under Cavia porcellus [14], 6.2 µM. Further, in the series with Rattus norvegicus [11], the ED125 is 5.5 µM/kg. For the same compound, the “total score (SS)” value in the series listed under Rattus norvegicus [18] is 4.

The values above are taken from ChEMBL document CHEMBL1131456, “Synthesis, pharmacological characterization, and quantitative structure-activity relationship analyses of 3,7,9,9-tetraalkylbispidines: derivatives with specific bradycardic activity” (J Med Chem, 1998).
